KCNQ1 block – inhibitors of human KCNQ1 channel, primary screen, cell-based, thallium flux, high-throughput. CHO-K1 KCNQ1, FluxOR thallium flux fluorescence; stronger effect = higher value. B-score at 10 µM. actives 1.3% (n = 310,000). AID 2642, 2010;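 active = compounds whose thallium flux B-score, printed positive for inhibition, exceeds three library SD while starting fluorescence stays within three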;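 note: channel opened by potassium depolarization with thallium stimulus after 20 min compound exposure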
KCNK9 inh – KCNK9 potassium channel inhibitors, primary screen, HEK293 cells, thallium flux | Potassium channel subfamily K member 9 (Homo sapiens), Q9NPC2 | FluxOR thallium flux fluorescence; stronger effect = lower value | B-score at 10 µM | actives 1.2% (n = 310,000);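 active = ratio B-score over 3 SD below the library mean, with starting fluorescence within 5 SD of its mean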;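 note: negative B-score means less thallium flux so channel inhibition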
KCNQ1 act – potentiators or activators of KCNQ1 channel, primary screen, cell-based, thallium flux, high-throughput; Potassium voltage-gated channel subfamily KQT member 1 (Homo sapiens), P51787; actives 0.35% (n = 310,000); CHO-K1 KCNQ1, thallium flux FluxOR fluorescence; stronger effect = higher value; B-score at 10 µM;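 active = fluorescence ratio B-score, a plate-corrected score, at least three library SD, with initial intensity B-score within 5 SD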
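System: Stable KCNQ1 CHO-K1 line | Incubation: 90 min dye loading and 20 min compound exposure, both at room temperature | Measure: Ratio B score | Medium: Assay buffer for compound exposure, DMSO matched across wells | Compound dosing: Single-concentration screen | Probe or stimulus: K+/Tl+ depolarizing stimulus | Measured by: Kinetic FluxOR fluorescence, 10 s baseline plus 110 s post-stimulus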
hERG rescue – hERG rescue from dofetilide block, primary screen, cell-based, CHO-hERG, FluxOR thallium flux, dofetilide IC70; activation (rescue from dofetilide block), less the hit threshold, % at 10 µM; dofetilide IC70 present; Voltage-gated inwardly rectifying potassium channel KCNH2 (Homo sapiens), Q12809; actives 0.51% (n = 310,000);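 active = activation above the mean of controls blocked by dofetilide plus 5 SD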;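 note: thallium influx through hERG after potassium depolarization seen as dye fluorescence rise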
Target sequence (Q12809 whole entry, looked up): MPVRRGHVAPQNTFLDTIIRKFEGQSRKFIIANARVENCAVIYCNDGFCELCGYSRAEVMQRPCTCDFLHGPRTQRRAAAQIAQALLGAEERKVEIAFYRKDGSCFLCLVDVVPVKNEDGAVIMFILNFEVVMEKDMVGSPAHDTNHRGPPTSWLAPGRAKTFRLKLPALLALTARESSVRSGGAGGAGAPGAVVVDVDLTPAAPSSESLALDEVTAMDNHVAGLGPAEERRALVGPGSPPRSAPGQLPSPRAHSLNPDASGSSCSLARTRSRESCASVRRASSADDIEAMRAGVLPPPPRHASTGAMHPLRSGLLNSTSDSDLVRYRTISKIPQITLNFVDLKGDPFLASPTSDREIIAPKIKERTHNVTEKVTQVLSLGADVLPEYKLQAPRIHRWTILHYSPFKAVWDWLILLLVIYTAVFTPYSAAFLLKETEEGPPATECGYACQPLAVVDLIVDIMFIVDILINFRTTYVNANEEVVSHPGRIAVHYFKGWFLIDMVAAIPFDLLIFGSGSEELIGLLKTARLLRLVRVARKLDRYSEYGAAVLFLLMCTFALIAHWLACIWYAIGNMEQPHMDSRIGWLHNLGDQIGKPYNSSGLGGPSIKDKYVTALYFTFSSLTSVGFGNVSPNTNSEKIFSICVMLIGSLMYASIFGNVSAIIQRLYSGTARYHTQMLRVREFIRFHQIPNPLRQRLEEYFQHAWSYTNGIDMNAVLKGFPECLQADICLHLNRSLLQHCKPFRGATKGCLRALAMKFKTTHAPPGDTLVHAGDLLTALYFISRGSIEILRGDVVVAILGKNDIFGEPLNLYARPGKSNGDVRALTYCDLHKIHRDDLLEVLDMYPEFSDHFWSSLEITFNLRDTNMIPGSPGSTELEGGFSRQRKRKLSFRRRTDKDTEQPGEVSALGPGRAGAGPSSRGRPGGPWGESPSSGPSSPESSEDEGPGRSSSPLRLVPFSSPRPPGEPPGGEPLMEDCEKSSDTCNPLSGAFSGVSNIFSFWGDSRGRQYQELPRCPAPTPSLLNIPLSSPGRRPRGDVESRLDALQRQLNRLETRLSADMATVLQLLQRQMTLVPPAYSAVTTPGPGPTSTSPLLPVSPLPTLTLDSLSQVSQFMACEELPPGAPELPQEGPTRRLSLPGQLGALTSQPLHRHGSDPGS
KCC2 mod – KCC2 cotransporter modulators, thallium flux, primary screen, cell-based, HEK293 KCC2, FluoZin-2 fluorescence, MLSMR; KCC2 cells, thallium flux FluoZin-2 fluorescence; B-score of Tl+ flux slope (higher = more flux/activation; lower = inhibition) at 10 µM; actives 2.2% (n = 190,000);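 active = thallium flux slope and its plate-corrected score both differing from the plate sample mean at a set confidence after two filtering rounds, in either direction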;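 note: slope of fluorescence scaled to starting intensity during 10 to 20 s after thallium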
KCNK3 inh – human KCNK3 channel inhibitors, primary screen, CHO cells, FluxOR thallium flux, B-score | actives 0.84% (n = 340,000) | B-score at 10 µM | Potassium channel subfamily K member 3 (Homo sapiens), O14649 | FluxOR fluorescence; stronger effect = lower value;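 active = B-score under library mean minus 4 SD, starting fluorescence ratio at most library mean plus 5 SD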;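 note: more negative B-score means stronger inhibition of thallium flux through KCNK3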
* marks the source's active call; other numbers are inactive results. A selection: hits, their analogues and other compounds. The true share with any hit is near 4.1%.

`Oc1c(Br)cc(-c2ccccc2)cc1Br` gave KCNK3 inh inactive.
Screening CCCCCC1(C(C)C)C(=O)NC(=S)NC1=O returned KCNK3 inh inactive.
Screening CN1CSC(=S)N(C)C1 returned KCNQ1 block 13*, KCNK9 inh inactive, KCNQ1 act inactive, hERG rescue -28.7, KCC2 mod -0.282 and KCNK3 inh inactive.
For Cc1ccc(C2C(=O)NC(=O)NC2=O)cc1 the results were KCNQ1 block inactive, KCNK9 inh inactive, KCNQ1 act inactive, hERG rescue -6.0 and KCNK3 inh inactive.
For Cc1ccc(S(=O)(=O)c2nc(-c3ccccc3Cl)oc2N(C)C2CCN(C)CC2)cc1 the results were KCNK3 inh inactive.
`CN(C)c1ccc(/C=C/[N+](=O)[O-])cc1` gave KCNQ1 block 12*, KCNK9 inh inactive, KCNQ1 act inactive, hERG rescue -17.2, KCC2 mod -2.07 and KCNK3 inh inactive.
Screening Cc1ccccc1C1=NCC(=S)Nc2ccc(Cl)cc21 returned KCNQ1 block inactive, KCNK9 inh inactive, KCNQ1 act inactive, hERG rescue -8.3, KCC2 mod 5.73* and KCNK3 inh inactive.
Screening O=C(O)c1ccc(-[n+]2c(-c3ccccc3)cc(-c3ccccc3)cc2-c2ccccc2)cc1 returned KCNQ1 block inactive, KCNK9 inh inactive, KCNQ1 act inactive, hERG rescue -1.6 and KCNK3 inh inactive.
Screening O=C(c1ccc(-c2ccccc2)cc1)C1CCCN(Cc2ccn[nH]2)C1 (stereo unspecified) returned KCNQ1 block inactive, KCNK9 inh inactive, KCNQ1 act 8*, hERG rescue -8.9 and KCNK3 inh inactive.
Oc1cccc2cccnc12 was read as KCNQ1 block inactive, KCNK9 inh -10.6*, KCNQ1 act inactive and hERG rescue -1.7.
For CN1c2ccc([N+](=O)[O-])cc2CC2(C(=O)NC(=O)N(c3ccc(Br)cc3)C2=O)C1c1ccccc1 (stereo unspecified) the results were KCNQ1 block 6*, KCNK9 inh inactive, KCNQ1 act inactive, hERG rescue -5.5, KCC2 mod -1.84 and KCNK3 inh inactive.
For CC(C)CNC(=O)/C=C/C=C/CCCCCC/C=C/c1ccc2c(c1)OCO2 the results were KCNK3 inh -9.42*.
Screening O=C(Nc1ccccc1)c1cccn(Cc2ccccc2)c1=O returned KCNQ1 block inactive, KCNK9 inh inactive, KCNQ1 act inactive, hERG rescue -10.6, KCC2 mod -1.39 and KCNK3 inh inactive.
`COC(=O)C1=C(c2ccc(-c3ccccc3)c(F)c2)C[C@@H]2CC[C@H]1N2C(=O)NCCOc1ccccc1` gave KCNK3 inh inactive.
`CCCOC(=O)c1ccc(-[n+]2c(-c3ccccc3)cc(-c3ccccc3)cc2-c2ccccc2)cc1` gave KCNQ1 block 12*, KCNK9 inh -7.7*, KCNQ1 act inactive, hERG rescue -36.4 and KCNK3 inh inactive.
Screening C=CC(=O)OCCO returned KCNK3 inh inactive.
COC(=O)C1=C(c2cccc(C#N)c2)C[C@@H]2CC[C@H]1N2C(=O)NCCOc1ccccc1Cl was read as KCNK3 inh inactive.
For COCCNC(=O)CN1C(=O)C(C)N=C(c2ccccc2)c2cc(Cl)ccc21 (stereo unspecified) the results were KCNQ1 block inactive, KCNK9 inh inactive, KCNQ1 act inactive, hERG rescue -6.0 and KCNK3 inh inactive.
COc1ccc(C2(c3cccc(O)c3OC)CCN(C(C)=O)CC2)cc1O was read as KCNQ1 block inactive, KCNK9 inh inactive, KCNQ1 act inactive, hERG rescue -4.3 and KCNK3 inh inactive.
Screening CCCCn1c(=O)c(C(=O)NCc2ccccc2)c(O)c2ccccc21 returned KCNQ1 block 8*, KCNK9 inh inactive, KCNQ1 act inactive, hERG rescue -1.6 and KCNK3 inh inactive.
Cc1cc(N2CCCC2)ccc1C=C(C#N)C#N was read as KCNQ1 block 12*, KCNK9 inh -6.71*, KCNQ1 act inactive, hERG rescue -26.9, KCC2 mod -0.926 and KCNK3 inh inactive.
Screening CCCn1c(C)cc(C=O)c1C returned KCNQ1 block inactive, KCNK9 inh inactive, KCNQ1 act inactive, hERG rescue 5.6*, KCC2 mod 0.0586 and KCNK3 inh inactive.
`COC(=O)C1=C(c2ccc(F)cc2OCc2ccccc2)C[C@@H]2CC[C@H]1N2C(=O)NC1Cc2ccccc2C1` gave KCNK3 inh inactive.
For C[C@]1(O)CC[C@H]2[C@@H]3CCC4=CC(=O)CC[C@]4(C)[C@@]3(F)[C@@H](O)C[C@@]21C the results were KCNK3 inh -9.75*.
Screening CCN(CC)C(=O)c1ccc(NC(=O)c2ccc(-n3cncn3)c([N+](=O)[O-])c2)cc1 returned KCNQ1 block inactive, KCNK9 inh inactive, KCNQ1 act inactive, hERG rescue -9.0 and KCNK3 inh inactive.
`Cc1ccc(S(=O)(=O)NC(Cc2cnc[nH]2)C(=O)O)cc1` (stereo unspecified) gave KCNQ1 block inactive, KCNK9 inh inactive, KCNQ1 act inactive, hERG rescue 10.4*, KCC2 mod -0.376 and KCNK3 inh inactive.
For COC1CCCCC1NCCc1ccccc1 (stereo unspecified) the results were KCNQ1 block inactive, KCNK9 inh inactive, KCNQ1 act inactive, hERG rescue 5.0*, KCC2 mod 1.23 and KCNK3 inh inactive.
For CCCNC(=O)N1[C@H]2CC[C@@H]1C(C(=O)OC)=C(c1ccc(OC)c(OC)c1)C2 the results were KCNK3 inh inactive.
Screening CCOC(=O)c1c(NS(=O)(=O)c2ccccc2)n(CCCOC)c2nc3ccccc3nc12 returned KCNQ1 block inactive, KCNK9 inh inactive, KCNQ1 act inactive, hERG rescue 8.4*, KCC2 mod 0.147 and KCNK3 inh inactive.
`NC(N)=N/N=C/c1ccc(N(c2ccccc2)c2ccccc2)cc1` gave KCNQ1 block 7*, KCNK9 inh inactive, KCNQ1 act inactive, hERG rescue -33.0 and KCNK3 inh inactive.
